Results reported in article PMC12243159 (RSC Medicinal Chemistry, 2025).
Entries after “also recorded” stand apart in the source; their conditions may differ. Where two headings read alike, the source gives them in different places.

Key:
[1] = test system: non-small cell lung carcinoma A549; assay: cell proliferation, CCK-8 assay, A549; format: cell-based; details: A549 cells, 72 hours, hypoxic conditions
[2] = test system: pancreatic epithelioid carcinoma PANC-1; assay: cell proliferation, CCK-8 assay, PANC-1; format: cell-based; details: PANC-1 cells, 72 hours, hypoxic conditions
hCA I = hCA I (Homo sapiens, UniProt P00915); assay: stopped-flow CO2 hydration assay, hCA I; format: biochemical
Chain of hCA I (P00915 whole entry): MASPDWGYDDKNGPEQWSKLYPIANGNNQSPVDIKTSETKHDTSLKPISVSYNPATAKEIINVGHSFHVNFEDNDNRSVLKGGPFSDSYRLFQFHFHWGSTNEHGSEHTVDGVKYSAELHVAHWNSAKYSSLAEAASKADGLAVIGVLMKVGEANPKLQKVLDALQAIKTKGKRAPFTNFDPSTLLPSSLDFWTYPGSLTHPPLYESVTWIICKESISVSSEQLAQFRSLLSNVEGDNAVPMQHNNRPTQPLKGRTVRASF
In short: (§1)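 Recombinant in-house enzyme, preincubated 15 min at room temperature with inhibitor. Inhibitor stock was 0.1 mM in water, diluted down to 0.01 nM. CO₂ (1.7–17 mM) hydration was followed by stopped-flow with 0.2 mM phenol red at 557 nm, in 20 mM HEPES pH 7.5 with 20 mM Na₂SO₄, over 10–100 s. Initial rates came from six traces and were corrected for the uncatalysed rate. Ki was obtained by non-linear least squares, mean of ≥3 measurements.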

hCA II [3] = molecular target: T1, hCA II (Homo sapiens, UniProt P00918); assay: stopped-flow CO2 hydration assay, hCA II; format: biochemical
In short: as §1

hCA VI = hCA VI (Homo sapiens, UniProt P23280); assay: stopped-flow CO2 hydration assay, hCA VI; format: biochemical
Chain of hCA VI (P23280 18-308): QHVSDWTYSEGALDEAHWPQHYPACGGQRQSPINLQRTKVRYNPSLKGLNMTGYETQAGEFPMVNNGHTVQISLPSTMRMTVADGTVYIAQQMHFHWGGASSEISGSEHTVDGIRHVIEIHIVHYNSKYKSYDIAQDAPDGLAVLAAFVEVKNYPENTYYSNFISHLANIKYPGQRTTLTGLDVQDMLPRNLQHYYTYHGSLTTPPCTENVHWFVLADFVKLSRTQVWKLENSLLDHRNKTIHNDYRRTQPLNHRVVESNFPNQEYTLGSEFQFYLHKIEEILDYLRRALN

hCA IX = hCA IX (Homo sapiens, UniProt Q16790); assay: stopped-flow CO2 hydration assay, hCA IX; format: biochemical; details: for SI I/IX: ratio of KI hCA I to KI hCA IX; for SI II/IX: ratio of KI hCA II to KI hCA IX
hCA XII = hCA XII (Homo sapiens, UniProt O43570); assay: stopped-flow CO2 hydration assay, hCA XII; format: biochemical; details: for SI I/XII: ratio of KI hCA I to KI hCA XII; for Ki: KI hCA XII, stopped-flow hydration assay; for SI II/XII: ratio of KI hCA II to KI hCA XII
Chain of hCA XII (O43570 25-354): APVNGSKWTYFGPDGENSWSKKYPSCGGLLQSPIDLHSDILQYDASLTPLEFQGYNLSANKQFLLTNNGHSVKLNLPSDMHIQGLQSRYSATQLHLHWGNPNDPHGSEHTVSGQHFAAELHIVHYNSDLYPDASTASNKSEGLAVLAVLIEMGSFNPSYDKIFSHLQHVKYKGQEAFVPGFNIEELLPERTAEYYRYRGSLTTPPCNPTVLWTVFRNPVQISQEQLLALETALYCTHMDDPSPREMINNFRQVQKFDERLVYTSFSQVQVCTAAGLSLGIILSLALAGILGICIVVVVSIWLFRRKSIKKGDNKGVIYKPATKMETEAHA

hCA II [4] = molecular target: T1, hCA II; details: read-out: KI hCA II; stopped-flow hydration assay; values marked *; cited from earlier work
MDA-MB-231 cells = assay: cell proliferation assay, cell counting by flow cytometry; format: cell-based, human; details: MDA-MB-231, 72 hours, hypoxic conditions
In short: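 MDA-MB-231 cells were grown in DMEM with 10% FBS, 1% penicillin/streptomycin and 1% glutamine, kept at low passage, and held under hypoxia (1% O₂, 5% CO₂). Cells were seeded at 10.000 per well and treated in 1% FBS with increasing compound concentrations for 72 h at 37 °C. They were then detached with trypsin/2 mM EDTA and counted by flow cytometry. Counts are given as % of untreated control (mean ± SEM) with IC₅₀.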

SMILES	Ki (hCA I) [µM]	Ki (hCA II [3]) [µM]	Ki (hCA VI) [µM]	Ki (hCA IX) [µM]	SI I/IX (hCA IX)	SI II/IX (hCA IX)	SI I/XII (hCA XII)	Ki (hCA XII) [µM]	SI II/XII (hCA XII)	antiproliferative effect [1]	antiproliferative effect [2]	Ki (hCA II [4]) [µM]	anti-proliferative effect (MDA-MB-231 cells)
NS(=O)(=O)c1ccc(NC(=O)Nc2ccc(F)cc2)cc1 [SLC-0111]	–	–	–	–	–	–	–	–	–	ineffective	ineffective	–	–
Cc1cn([C@H]2C[C@H](N=[N+]=[N-])[C@@H](CO)O2)c(=O)[nH]c1=O [AZT, azidothymidine, reference compound]	0.25	0.0121	0.505	0.0257	9.73	0.47	43.86	–	–	–	–	0.684	–
C#Cc1cccc(Nc2ncnc3cc(OCCOC)c(OCCOC)cc23)c1 [ERL, erlotinib]	–	–	0.453	–	–	–	–	–	–	displayed an antiproliferative effect	displayed an antiproliferative effect	3.98	mild reduction of cell proliferation; also recorded: low efficacy
COCCOc1cc2ncnc(Nc3cccc(-c4cn(CCOCCOCCOCCNC(=S)NCc5ccc(S(N)(=O)=O)cc5)nn4)c3)c2cc1OCCOC [compound 8c, 4-(15-(4-(3-((6,7-Bis(2-methoxyethoxy)quinazolin-4-yl)amino)phenyl)-1H-1,2,3-triazol-1-yl)-3-thioxo-7,10,13-trioxa-2,4-diazapentadecyl)benzenesulfonamide]	3.28	1.15	–	0.026	127	44.57	47.0	0.0697	16.5	–	–	–	–

More lines, main results first:

Ki (hCA I) [µM]	Ki (hCA II [3]) [µM]	Ki (hCA VI) [µM]	Ki (hCA IX) [µM]	SI I/IX (hCA IX)	SI II/IX (hCA IX)	SI I/XII (hCA XII)	Ki (hCA XII) [µM]	SI II/XII (hCA XII)	SMILES	antiproliferative effect [1]	antiproliferative effect [2]	Ki (hCA II [4]) [µM]	anti-proliferative effect (MDA-MB-231 cells)
70.1	1.02	–	4.47	15.7	0.23	11.0	6.4	0.16	COCCOc1cc2ncnc(Nc3cccc(-c4cn(CCOCCOCCOCCOCCOCCNC(=O)Nc5cccc(S(N)(=O)=O)c5)nn4)c3)c2cc1OCCOC [compound 12a, 3-(3-(17-(4-(3-((6,7-Bis(2-methoxyethoxy)quinazoline-4-yl)amino)phenyl)-1H-1,2,3-triazol-1-yl)-3,6,9,12,15-pentaoxaheptadecyl)ureido)benzenesulfonamide]	–	–	–	–
43.3	9.71	–	4.93	8.79	1.97	28.4	1.52	6.38	COCCOc1cc2ncnc(Nc3cccc(-c4cn(CCOCCOCCOCCOCCOCCNC(=S)Nc5ccc(S(N)(=O)=O)cc5)nn4)c3)c2cc1OCCOC [compound 14b, 4-(3-(17-(4-(3-((6,7-Bis(2-methoxyethoxy)quinazolin-4-yl)amino)phenyl)-1H-1,2,3-triazol-1-yl)-3,6,9,12,15-pentaoxaheptadecyl)thioureido)benzenesulfonamide]	–	–	–	–
0.957	32.7	–	1.88	0.51	17.4	10.0	0.0952	344	COCCOc1cc2ncnc(Nc3cccc(-c4cn(CCOCCOCCOCCOCCOCCNC(=S)NCCc5ccc(S(N)(=O)=O)cc5)nn4)c3)c2cc1OCCOC [compound 14d, 4-(22-(4-(3-((6,7-Bis(2-methoxyethoxy)quinazolin-4-yl)amino)phenyl)-1H-1,2,3-triazol-1-yl)-4-thioxo-8,11,14,17,20-pentaoxa-3,5-diazadocosyl)benzenesulfonamide]	–	–	–	–
3.14	0.135	–	0.112	28	1.2	590	0.00533	25.4	COCCOc1cc2ncnc(Nc3cccc(-c4cn(CCOCCOCCOCCNC(=S)Nc5ccc(S(N)(=O)=O)cc5)nn4)c3)c2cc1OCCOC [compound 8b, 4-(3-(2-(2-(2-(2-(4-(3-((6,7-Bis(2-methoxyethoxy)quinazolin-4-yl)amino)phenyl)-1H-1,2,3-triazol-1-yl)ethoxy)ethoxy)ethoxy)ethyl)thioureido)benzenesulfonamide]	–	–	–	–
28.3	11.4	–	0.242	117	46.9	3.51	8.06	1.41	COCCOc1cc2ncnc(Nc3cccc(-c4cn(CCOCCOCCOCCOCCOCCNC(=O)Nc5ccc6oc(=O)ccc6c5)nn4)c3)c2cc1OCCOC [compound 13, 1-(17-(4-(3-((6,7-Bis(2-methoxyethoxy)quinazolin-4-yl)amino)phenyl)-1H-1,2,3-triazol-1-yl)-3,6,9,12,15-pentaoxaheptadecyl)-3-(2-oxo-2H-chromen-6-yl)urea]	–	–	–	–
